This is an account of results in ChEMBL document CHEMBL5661979, “Pharmacological inhibition of BMK1 suppresses tumor growth through promyelocytic leukemia protein” (Cancer Cell, 2010).

SMILES strings stand for the structures. Activity calls are given as the source filed them. The calls are words filed in the database; no cut-off is given here.

The target in test [1] is Activated CDC42 kinase 1 (Homo sapiens, UniProt Q07912). The test is described as follows: Inhibition of TNK2 (unknown origin) assessed as remaining activity at 10 uM by ATP-competition binding assay relative to control.
The target in test [2] is T1, Serine/threonine-protein kinase Sgk3 (Homo sapiens, UniProt Q96BR1).
T1 sequence (Q96BR1 whole entry): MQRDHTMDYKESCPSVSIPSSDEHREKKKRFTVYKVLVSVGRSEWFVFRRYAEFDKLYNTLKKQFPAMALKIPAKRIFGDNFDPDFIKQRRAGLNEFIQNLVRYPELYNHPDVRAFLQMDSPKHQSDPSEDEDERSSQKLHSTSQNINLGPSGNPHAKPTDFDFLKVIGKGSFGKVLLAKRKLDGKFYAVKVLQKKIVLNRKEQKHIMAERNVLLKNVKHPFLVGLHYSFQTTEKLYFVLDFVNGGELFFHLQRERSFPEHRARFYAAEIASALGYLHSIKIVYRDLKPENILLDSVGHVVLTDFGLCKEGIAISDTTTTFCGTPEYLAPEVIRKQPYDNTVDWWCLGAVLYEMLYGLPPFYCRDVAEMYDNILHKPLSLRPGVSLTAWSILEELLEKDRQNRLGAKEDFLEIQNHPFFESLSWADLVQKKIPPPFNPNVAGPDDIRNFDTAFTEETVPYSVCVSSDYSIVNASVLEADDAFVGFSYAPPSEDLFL
Description: Inhibition of SGK3 K1 site in human HeLa cells lysate pre incubated for 15 mins followed by ATP acyl phosphate probe addition and measured after 10 mins by LC-MS/MS analysis. The test is classed as subcellular.

In test [3] the target is Cyclin-dependent kinase 13 (Homo sapiens, UniProt Q14004). The test is described as follows: Inhibition of CHED in human HeLa cells lysate pre incubated for 15 mins followed by ADP acyl phosphate probe addition and measured after 10 mins by LC-MS/MS analysis. Format: subcellular. An outline of the steps: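 KiNativ profiling in HeLa lysate (5 mg/mL total protein). Lysate incubated 15 min with inhibitor at 50, 10, 2, 0.8 or 0 μM. ATP or ADP acylphosphate probe then added (5 μM final) and reacted 10 min. Reaction stopped with urea and analysed by targeted MS, using up to four fragment ions per kinase peptide-probe conjugate. % inhibition taken against untreated lysate. Run in duplicate.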

Test [4] concerns the target Calcium/calmodulin-dependent protein kinase type II subunit gamma (Homo sapiens, UniProt Q13555). The test is described as follows: Inhibition of CAMK2g in human HeLa cells lysate at 50 uM pre incubated for 15 mins followed by ADP acyl phosphate probe addition and measured after 10 mins by LC-MS/MS analysis relative to control. The test is classed as subcellular. Conditions: time 25.0 min. An outline of the steps: (§1)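 KiNativ-type profiling in HeLa lysate (5 mg/mL total protein). Lysate preincubated 15 min with inhibitor at 50, 10, 2, 0.8 or 0 μM, then ATP or ADP acylphosphate probe added (5 μM final) for 10 min. Reaction stopped with urea and analysed by targeted MS, using up to four fragment ions per kinase peptide-probe conjugate. % inhibition calculated against untreated lysate. Duplicate reactions.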

For test [5], the target named is Serine-protein kinase ATM (Homo sapiens, UniProt Q13315). Description: Inhibition of ATM in human HeLa cells lysate at 2 uM pre incubated for 15 mins followed by ADP acyl phosphate probe addition and measured after 10 mins by LC-MS/MS analysis relative to control. Conditions: time 25.0 min. The test is classed as subcellular. An outline of the steps:
as §1

Test [6] concerns the target T2, Phosphatidylinositol 5-phosphate 4-kinase type-2 gamma (Homo sapiens) (UniProt Q8TBX8).
T2 sequence (whole entry): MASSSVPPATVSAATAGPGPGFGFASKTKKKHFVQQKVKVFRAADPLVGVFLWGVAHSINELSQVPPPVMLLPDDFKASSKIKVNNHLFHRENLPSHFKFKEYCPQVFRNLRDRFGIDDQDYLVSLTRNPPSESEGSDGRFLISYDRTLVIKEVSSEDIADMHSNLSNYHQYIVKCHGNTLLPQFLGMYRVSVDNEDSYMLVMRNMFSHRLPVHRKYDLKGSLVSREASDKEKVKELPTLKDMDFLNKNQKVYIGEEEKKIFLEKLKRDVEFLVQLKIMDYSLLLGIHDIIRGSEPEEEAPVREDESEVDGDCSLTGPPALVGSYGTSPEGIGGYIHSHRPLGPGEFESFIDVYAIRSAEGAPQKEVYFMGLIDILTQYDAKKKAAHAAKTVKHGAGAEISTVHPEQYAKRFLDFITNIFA
The test is described as follows: Inhibition of PIP5K2C LIP2 site in human HeLa cells lysate at 50 uM pre incubated for 15 mins followed by ATP acyl phosphate probe addition and measured after 10 mins by LC-MS/MS analysis relative to control. The test is classed as subcellular. Conditions: time 25.0 min.

Test [7] can be described thus: Inhibition of MAP3K5/MAP3K6/MAP3K15 in human HeLa cells lysate at 10 uM pre incubated for 15 mins followed by ATP acyl phosphate probe addition and measured after 10 mins by LC-MS/MS analysis relative to control. The note with it: 25 min, condition cancer.
Test [8] addresses T3, EKC/KEOPS complex subunit TP53RK (Homo sapiens) (UniProt Q96S44).
T3 sequence (whole entry): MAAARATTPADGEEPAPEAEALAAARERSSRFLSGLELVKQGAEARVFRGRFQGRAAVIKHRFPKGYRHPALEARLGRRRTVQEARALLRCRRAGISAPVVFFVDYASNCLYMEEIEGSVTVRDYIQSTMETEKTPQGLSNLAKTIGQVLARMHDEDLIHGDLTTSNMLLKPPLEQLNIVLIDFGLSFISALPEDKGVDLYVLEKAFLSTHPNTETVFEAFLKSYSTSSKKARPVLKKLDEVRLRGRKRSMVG
The test is described as follows: Inhibition of PRPK in human HeLa cells lysate at 10 uM pre incubated for 15 mins followed by ATP acyl phosphate probe addition and measured after 10 mins by LC-MS/MS analysis relative to control. The test is classed as subcellular. Conditions: time 25.0 min.

Test [9] deals with Mitogen-activated protein kinase; ERK1/ERK2 (Homo sapiens) (UniProt P27361+P28482). Description: Inhibition of ERK1/2 in human HeLa cells assessed as reduction in EGF-induced ERK1/2 phosphorylation level at T202/Y204 residue at 1 to 5 uM pre incubated for 1 hr followed by EGF stimulation and measured after 17 mins by Western blot analysis. Format: cell-based. The note with it: dose 1-5 µM, time 77.0 min.
Mitogen-activated protein kinase; ERK1/ERK2 (Homo sapiens), sequence (P27361 whole entry, looked up): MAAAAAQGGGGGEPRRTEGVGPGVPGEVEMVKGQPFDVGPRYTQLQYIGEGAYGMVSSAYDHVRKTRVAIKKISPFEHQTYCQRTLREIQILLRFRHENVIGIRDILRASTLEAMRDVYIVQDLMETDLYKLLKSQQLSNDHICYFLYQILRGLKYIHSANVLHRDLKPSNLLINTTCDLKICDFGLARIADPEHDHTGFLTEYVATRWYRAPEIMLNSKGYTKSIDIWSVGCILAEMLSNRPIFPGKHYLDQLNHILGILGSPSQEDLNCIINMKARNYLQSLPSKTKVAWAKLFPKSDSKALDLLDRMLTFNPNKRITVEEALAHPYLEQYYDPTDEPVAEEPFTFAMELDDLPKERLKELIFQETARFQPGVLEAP
Mitogen-activated protein kinase; ERK1/ERK2 (Homo sapiens), sequence (P28482 whole entry, looked up): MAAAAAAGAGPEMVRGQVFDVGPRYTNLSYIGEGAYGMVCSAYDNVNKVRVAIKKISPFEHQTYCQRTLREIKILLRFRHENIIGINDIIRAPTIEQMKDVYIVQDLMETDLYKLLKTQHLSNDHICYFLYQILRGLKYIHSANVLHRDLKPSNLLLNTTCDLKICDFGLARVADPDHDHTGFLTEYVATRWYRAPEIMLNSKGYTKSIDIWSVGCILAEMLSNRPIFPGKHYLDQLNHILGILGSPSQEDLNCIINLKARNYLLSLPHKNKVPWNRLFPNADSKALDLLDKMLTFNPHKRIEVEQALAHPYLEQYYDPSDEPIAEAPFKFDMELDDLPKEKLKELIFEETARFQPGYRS

Serine-protein kinase ATM, sequence (Q13315 whole entry): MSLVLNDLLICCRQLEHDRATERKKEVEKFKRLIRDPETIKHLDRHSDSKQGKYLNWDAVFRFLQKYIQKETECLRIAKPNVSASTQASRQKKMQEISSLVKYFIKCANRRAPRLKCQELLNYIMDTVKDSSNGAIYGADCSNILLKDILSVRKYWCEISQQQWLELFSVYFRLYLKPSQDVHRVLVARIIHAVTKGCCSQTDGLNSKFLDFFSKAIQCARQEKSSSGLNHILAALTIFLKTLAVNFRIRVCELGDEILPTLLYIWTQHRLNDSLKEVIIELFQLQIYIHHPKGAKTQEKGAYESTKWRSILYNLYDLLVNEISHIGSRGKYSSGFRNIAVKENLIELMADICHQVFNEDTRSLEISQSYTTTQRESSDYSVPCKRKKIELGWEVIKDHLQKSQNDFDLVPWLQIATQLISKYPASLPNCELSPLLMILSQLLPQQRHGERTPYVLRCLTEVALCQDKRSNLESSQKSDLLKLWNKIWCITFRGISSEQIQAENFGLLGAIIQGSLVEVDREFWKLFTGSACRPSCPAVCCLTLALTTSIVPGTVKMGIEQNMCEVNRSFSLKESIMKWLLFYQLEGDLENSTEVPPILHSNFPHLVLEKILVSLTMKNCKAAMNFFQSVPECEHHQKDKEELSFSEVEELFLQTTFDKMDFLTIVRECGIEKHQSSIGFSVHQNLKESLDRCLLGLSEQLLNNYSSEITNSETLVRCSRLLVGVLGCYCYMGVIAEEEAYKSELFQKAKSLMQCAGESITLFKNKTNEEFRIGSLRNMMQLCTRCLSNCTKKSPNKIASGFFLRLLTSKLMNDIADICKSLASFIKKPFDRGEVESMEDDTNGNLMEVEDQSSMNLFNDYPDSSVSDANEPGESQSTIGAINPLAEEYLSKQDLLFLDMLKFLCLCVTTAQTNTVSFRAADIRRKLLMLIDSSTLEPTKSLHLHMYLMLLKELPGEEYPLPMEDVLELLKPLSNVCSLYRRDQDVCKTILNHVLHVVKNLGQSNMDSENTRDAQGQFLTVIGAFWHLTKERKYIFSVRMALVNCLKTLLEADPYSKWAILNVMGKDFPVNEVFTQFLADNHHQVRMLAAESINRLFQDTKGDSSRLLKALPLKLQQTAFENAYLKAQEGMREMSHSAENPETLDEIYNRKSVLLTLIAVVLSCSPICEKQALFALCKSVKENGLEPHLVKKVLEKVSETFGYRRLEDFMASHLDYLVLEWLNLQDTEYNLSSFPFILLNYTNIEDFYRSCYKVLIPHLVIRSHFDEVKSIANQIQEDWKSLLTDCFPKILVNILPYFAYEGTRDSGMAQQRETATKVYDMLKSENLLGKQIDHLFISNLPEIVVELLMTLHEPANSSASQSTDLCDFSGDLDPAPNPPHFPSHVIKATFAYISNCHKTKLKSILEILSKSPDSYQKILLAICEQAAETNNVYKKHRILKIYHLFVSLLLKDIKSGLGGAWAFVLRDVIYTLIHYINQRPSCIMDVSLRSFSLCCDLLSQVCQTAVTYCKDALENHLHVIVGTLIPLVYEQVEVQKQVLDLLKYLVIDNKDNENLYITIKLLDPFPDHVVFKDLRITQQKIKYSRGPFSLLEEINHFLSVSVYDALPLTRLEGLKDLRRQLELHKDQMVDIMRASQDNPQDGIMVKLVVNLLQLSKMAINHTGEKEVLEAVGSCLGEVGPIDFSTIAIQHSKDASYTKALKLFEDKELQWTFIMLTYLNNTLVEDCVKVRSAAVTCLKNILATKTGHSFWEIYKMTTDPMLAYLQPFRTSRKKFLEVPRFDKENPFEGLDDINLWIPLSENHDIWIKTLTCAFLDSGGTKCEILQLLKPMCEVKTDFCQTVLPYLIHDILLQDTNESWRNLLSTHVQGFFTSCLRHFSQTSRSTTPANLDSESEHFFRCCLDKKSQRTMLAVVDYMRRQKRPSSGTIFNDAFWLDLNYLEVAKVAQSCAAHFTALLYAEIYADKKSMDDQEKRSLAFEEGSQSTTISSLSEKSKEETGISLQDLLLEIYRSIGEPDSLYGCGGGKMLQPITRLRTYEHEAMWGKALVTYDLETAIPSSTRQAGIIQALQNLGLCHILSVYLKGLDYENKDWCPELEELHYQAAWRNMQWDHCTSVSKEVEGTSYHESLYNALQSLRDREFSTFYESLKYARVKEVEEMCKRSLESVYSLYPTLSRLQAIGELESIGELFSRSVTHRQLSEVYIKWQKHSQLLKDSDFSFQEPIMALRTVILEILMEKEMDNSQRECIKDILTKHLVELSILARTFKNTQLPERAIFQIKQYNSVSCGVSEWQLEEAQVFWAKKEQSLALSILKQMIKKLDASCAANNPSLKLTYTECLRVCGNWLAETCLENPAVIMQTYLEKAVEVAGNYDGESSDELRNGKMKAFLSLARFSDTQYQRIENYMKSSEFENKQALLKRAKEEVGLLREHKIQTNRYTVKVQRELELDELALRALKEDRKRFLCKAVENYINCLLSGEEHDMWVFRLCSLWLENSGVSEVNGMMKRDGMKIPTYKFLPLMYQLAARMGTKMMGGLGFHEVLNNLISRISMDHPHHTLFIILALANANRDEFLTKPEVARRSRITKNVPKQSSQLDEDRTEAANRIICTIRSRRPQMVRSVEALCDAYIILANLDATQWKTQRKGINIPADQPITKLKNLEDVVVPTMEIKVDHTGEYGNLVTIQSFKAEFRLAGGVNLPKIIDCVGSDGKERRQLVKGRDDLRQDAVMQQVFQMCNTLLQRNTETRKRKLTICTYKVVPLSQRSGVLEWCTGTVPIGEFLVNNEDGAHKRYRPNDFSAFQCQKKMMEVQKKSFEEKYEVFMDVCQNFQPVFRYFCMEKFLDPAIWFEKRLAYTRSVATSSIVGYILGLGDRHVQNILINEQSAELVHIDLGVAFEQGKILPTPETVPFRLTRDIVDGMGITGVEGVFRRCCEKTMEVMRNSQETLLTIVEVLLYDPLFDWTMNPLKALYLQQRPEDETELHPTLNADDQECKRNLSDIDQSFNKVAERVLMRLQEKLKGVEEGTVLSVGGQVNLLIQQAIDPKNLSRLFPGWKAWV
Activated CDC42 kinase 1, sequence (Q07912 whole entry, looked up): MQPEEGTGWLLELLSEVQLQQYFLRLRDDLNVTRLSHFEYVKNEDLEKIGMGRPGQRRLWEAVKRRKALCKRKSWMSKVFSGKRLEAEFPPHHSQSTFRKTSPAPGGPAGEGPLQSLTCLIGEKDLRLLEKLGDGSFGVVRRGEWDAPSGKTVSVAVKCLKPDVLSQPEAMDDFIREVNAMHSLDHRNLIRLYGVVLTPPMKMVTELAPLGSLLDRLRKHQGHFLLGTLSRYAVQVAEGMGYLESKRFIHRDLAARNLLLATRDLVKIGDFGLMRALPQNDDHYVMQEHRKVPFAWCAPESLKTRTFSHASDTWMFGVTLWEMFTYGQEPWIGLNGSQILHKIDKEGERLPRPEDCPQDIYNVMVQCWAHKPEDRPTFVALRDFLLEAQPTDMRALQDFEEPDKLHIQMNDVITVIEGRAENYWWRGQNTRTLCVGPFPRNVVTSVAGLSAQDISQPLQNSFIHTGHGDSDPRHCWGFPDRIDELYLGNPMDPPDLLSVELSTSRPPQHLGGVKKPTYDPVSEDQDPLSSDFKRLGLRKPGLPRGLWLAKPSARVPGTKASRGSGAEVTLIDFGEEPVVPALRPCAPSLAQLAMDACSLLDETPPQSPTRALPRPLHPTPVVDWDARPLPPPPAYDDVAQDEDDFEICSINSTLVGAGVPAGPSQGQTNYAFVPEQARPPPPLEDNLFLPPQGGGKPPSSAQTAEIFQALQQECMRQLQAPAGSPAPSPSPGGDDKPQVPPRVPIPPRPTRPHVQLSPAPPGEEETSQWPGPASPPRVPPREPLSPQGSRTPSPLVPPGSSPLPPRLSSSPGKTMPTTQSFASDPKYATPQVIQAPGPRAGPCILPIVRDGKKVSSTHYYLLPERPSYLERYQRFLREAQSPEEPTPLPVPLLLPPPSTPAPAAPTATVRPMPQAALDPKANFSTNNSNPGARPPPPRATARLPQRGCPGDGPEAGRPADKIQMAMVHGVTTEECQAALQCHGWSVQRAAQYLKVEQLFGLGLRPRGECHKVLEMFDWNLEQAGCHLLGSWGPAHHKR

In the case of `CCOc1cc(N2CCC(O)CC2)ccc1Nc1ncc2c(n1)N(C)c1ccccc1C(=O)N2C`, the Activity in test [1] was 17%. Moreover, the IC50 in test [2] and in test [3] was more than 50 µM throughout. Besides, the inhibition is 14.1% in test [4], 2.3% in test [5], 12.7% in test [6] and -9.7% in test [8]. The inhibition at 10 µM in test [7] was determined as 1.4%. Also, the inhibition result in test [9] is “inactive”.

One may read the IC50 as the midpoint of a concentration-inhibition curve. A higher IC50 goes with weaker potency in that assay. The inhibition is the drop in the measured response relative to a control, in per cent.
